Assay results taken from ChEMBL document CHEMBL1131450, “Synthesis and antitumor evaluation of 2,5-disubstituted-indazolo[4, 3-gh]isoquinolin-6(2H)-ones (9-aza-anthrapyrazoles)” (J Med Chem, 1998).
Converted amounts (≈) assume the structure as drawn.

These molecules were tested on LoVo (assay: In vitro cytotoxicity on human colon adenocarcinoma (LoVo ) tumor cell line.). Conditions: not given.
Type: functional, cell-based

| SMILES | IC50 |
| --- | --- |
| CN(C)CCNc1ccc2c3c(nn2CCN(C)C)-c2cnccc2C(=O)c13 | 0.35 µg/mL (≈ 0.925 µM) |
| CN(C)CCn1nc2c3c(c(NCCNCCO)ccc31)C(=O)c1ccncc1-2 | 0.2 µg/mL (≈ 0.507 µM) |
| NCCNc1ccc2c3c(nn2CCO)-c2cnccc2C(=O)c13 | 28.6 µg/mL (≈ 88.4 µM) |
| NCCn1nc2c3c(c(NCCN4CCOCC4)ccc31)C(=O)c1ccncc1-2 | 1.76 µg/mL (≈ 4.48 µM) |
| CNCCNc1ccc2c3c(nn2CCN)-c2cnccc2C(=O)c13 | 0.21 µg/mL (≈ 0.624 µM) |
| COc1cccc2c1C(=O)c1c(O)c3c(c(O)c1C2=O)C[C@@](O)(C(=O)CO)C[C@@H]3O[C@H]1C[C@H](N)[C@H](O)[C@H](C)O1 [DOXORUBICIN] | 0.58 µg/mL (≈ 1.07 µM) |
| O=C1c2c(O)ccc(O)c2C(=O)c2c(NCCNCCO)ccc(NCCNCCO)c21 [MITOXANTRONE] | 0.024 µg/mL (≈ 0.054 µM) |
| CNCCNc1ccc2c3c(nn2CCNCCO)-c2cnccc2C(=O)c13 [NORTOPIXANTRONE] | 0.54 µg/mL (≈ 1.42 µM) |

These molecules were tested on MX1 (assay: In vivo antitumor activity was measured on MX-1 human mammary carcinoma cells. TWI%=tumor weight inhibition. Optimal dose 2 mg/kg/day.). Conditions: not given.
Type: functional

| SMILES | TWI |
| --- | --- |
| CN(C)CCNc1ccc2c3c(nn2CCN(C)C)-c2cnccc2C(=O)c13 | 56% |

What follows are molecules tested on MX1 (assay: In vivo antitumor activity was measured on MX-1 human mammary carcinoma cells. TWI%=tumor weight inhibition. Optimal dose 40 mg/kg/day.). Conditions: not given.
Type: functional

| SMILES | TWI |
| --- | --- |
| NCCn1nc2c3c(c(NCCN4CCOCC4)ccc31)C(=O)c1ccncc1-2 | 32% |

The molecules below were run on MX1 (assay: In vivo antitumor activity was measured on MX-1 human mammary carcinoma cells. TWI%=tumor weight inhibition. Optimal dose 6 mg/kg/day.). Conditions: not given.
Type: functional

| SMILES | TWI |
| --- | --- |
| CNCCNc1ccc2c3c(nn2CCN)-c2cnccc2C(=O)c13 | 70% |

Each molecule was assayed on MX1 (assay: Antitumor activity was measured on MX-1 human mammary carcinoma cells. TWI%=tumor weight inhibition. Optimal dose at 7.5 mg/kg/day). Conditions: not given.
Type: functional

| SMILES | TWI |
| --- | --- |
| COc1cccc2c1C(=O)c1c(O)c3c(c(O)c1C2=O)C[C@@](O)(C(=O)CO)C[C@@H]3O[C@H]1C[C@H](N)[C@H](O)[C@H](C)O1 [DOXORUBICIN] | 64% |

These molecules were tested on MX1 (assay: In vivo antitumor activity was measured on MX-1 human mammary carcinoma cells. TWI%=tumor weight inhibition. Optimal dose 17.5 mg/kg/day.). Conditions: not given.
Type: functional

| SMILES | TWI |
| --- | --- |
| CNCCNc1ccc2c3c(nn2CCNCCO)-c2cnccc2C(=O)c13 [NORTOPIXANTRONE] | 96% |

What follows are molecules tested on MX1 (assay: In vivo antitumor activity was measured on MX-1 human mammary carcinoma cells. TWI%=tumor weight inhibition. Optimal dose at 3 mg/kg/day). Conditions: not given.
Type: functional

| SMILES | TWI |
| --- | --- |
| O=C1c2c(O)ccc(O)c2C(=O)c2c(NCCNCCO)ccc(NCCNCCO)c21 [MITOXANTRONE] | 57% |

These molecules were tested on P388 (assay: In vivo antitumor activity was measured on systemic P388 murine leukemia cells. Maximum tested dose 40 mg/kg/day.). Conditions: not given.
Type: functional, Mus musculus
In short: (§1)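 CD2F1 male mice given 10⁶ P388 leukemia cells iv (day 0); drug given iv on days 1, 4 and 7. Survival expressed as T/C% = median survival time of treated / median survival of controls × 100, reported at optimal dose (mg/kg/day) or maximum tested dose.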

| SMILES | T/C |
| --- | --- |
| NCCn1nc2c3c(c(NCCN4CCOCC4)ccc31)C(=O)c1ccncc1-2 | 129% |

These molecules were tested on P388 (assay: In vivo antitumor activity was measured on systemic P388 murine leukemia cells. Maximum tested dose 60 (mg/kg/day)). Conditions: not given.
Type: functional, Mus musculus
In short: as §1

| SMILES | T/C |
| --- | --- |
| NCCNc1ccc2c3c(nn2CCO)-c2cnccc2C(=O)c13 | 106% |

What follows are molecules tested on P388 (assay: In vivo antitumor activity was measured on systemic P388 murine leukemia cells. Optimal dose 3 mg/kg/day.). Conditions: not given.
Type: functional, Mus musculus
In short: as §1

| SMILES | T/C |
| --- | --- |
| CNCCNc1ccc2c3c(nn2CCN)-c2cnccc2C(=O)c13 | 153% |

These molecules were tested on P388 (assay: In vivo antitumor activity was measured on systemic P388 murine leukemia cells. Optimal dose 4 mg/kg/day.). Conditions: not given.
Type: functional, Mus musculus
In short: as §1

| SMILES | T/C |
| --- | --- |
| CN(C)CCNc1ccc2c3c(nn2CCN(C)C)-c2cnccc2C(=O)c13 | 381% |

Each molecule was assayed on P388 (assay: In vivo antitumor activity was measured on systemic P388 murine leukemia cells. Optimal dose 6 mg/kg/day.). Conditions: not given.
Type: functional, Mus musculus
In short: as §1

| SMILES | T/C |
| --- | --- |
| CN(C)CCn1nc2c3c(c(NCCNCCO)ccc31)C(=O)c1ccncc1-2 | 194% |

What follows are molecules tested on P388 (assay: In vivo antitumor activity was measured on systemic P388 murine leukemia cells. Optimal dose 75 mg/kg/day.). Conditions: in the assay text read “7.5 mg/kg/day” for “75 mg/kg/day”.
Type: functional, Mus musculus
In short: as §1

| SMILES | T/C |
| --- | --- |
| CNCCNc1ccc2c3c(nn2CCNCCO)-c2cnccc2C(=O)c13 [NORTOPIXANTRONE] | 167% |

These molecules were tested on P388 (assay: In vivo antitumor activity was measured on systemic P388 murine leukemia cells. Optimal dose at 3 mg/kg/day). Conditions: not given.
Type: functional, Mus musculus
In short: as §1

| SMILES | T/C |
| --- | --- |
| O=C1c2c(O)ccc(O)c2C(=O)c2c(NCCNCCO)ccc(NCCNCCO)c21 [MITOXANTRONE] | 197% |

Each molecule was assayed on P388 (assay: In vivo antitumor activity was measured on systemic P388 murine leukemia cells. Optimal dose at 7.5 mg/kg/day). Conditions: not given.
Type: functional, Mus musculus
In short: as §1

| SMILES | T/C |
| --- | --- |
| COc1cccc2c1C(=O)c1c(O)c3c(c(O)c1C2=O)C[C@@](O)(C(=O)CO)C[C@@H]3O[C@H]1C[C@H](N)[C@H](O)[C@H](C)O1 [DOXORUBICIN] | 200% |

What follows are molecules tested on LoVo (assay: Resistance index measured as the ratio of IC50 of LoVo/Dx cell line to that of LoVo cell line.). Conditions: not given.
Type: functional, Homo sapiens

| SMILES | RI |
| --- | --- |
| CN(C)CCNc1ccc2c3c(nn2CCN(C)C)-c2cnccc2C(=O)c13 | 2.8 |
| CN(C)CCn1nc2c3c(c(NCCNCCO)ccc31)C(=O)c1ccncc1-2 | 206 |
| NCCNc1ccc2c3c(nn2CCO)-c2cnccc2C(=O)c13 | >3.5 |
| NCCn1nc2c3c(c(NCCN4CCOCC4)ccc31)C(=O)c1ccncc1-2 | >57 |
| CNCCNc1ccc2c3c(nn2CCN)-c2cnccc2C(=O)c13 | 49 |
| COc1cccc2c1C(=O)c1c(O)c3c(c(O)c1C2=O)C[C@@](O)(C(=O)CO)C[C@@H]3O[C@H]1C[C@H](N)[C@H](O)[C@H](C)O1 [DOXORUBICIN] | 91.3 |
| O=C1c2c(O)ccc(O)c2C(=O)c2c(NCCNCCO)ccc(NCCNCCO)c21 [MITOXANTRONE] | 28 |
| CNCCNc1ccc2c3c(nn2CCNCCO)-c2cnccc2C(=O)c13 [NORTOPIXANTRONE] | >185 |

Each molecule was assayed on MX1 (assay: In vivo antitumor activity was measured on MX-1 human mammary carcinoma cells. TWI%=tumor weight inhibition. Optimal dose 9 mg/kg/day.). Conditions: not given.
Type: functional

| SMILES | TWI |
| --- | --- |
| CN(C)CCn1nc2c3c(c(NCCNCCO)ccc31)C(=O)c1ccncc1-2 | 99% |

The molecules below were run on LoVo/Dx (Homo sapiens) (assay: cells). Conditions: not given.

| SMILES | IC50 |
| --- | --- |
| CN(C)CCNc1ccc2c3c(nn2CCN(C)C)-c2cnccc2C(=O)c13 | 1 µg/mL (≈ 2.64 µM) |
| CN(C)CCn1nc2c3c(c(NCCNCCO)ccc31)C(=O)c1ccncc1-2 | 41.2 µg/mL (≈ 104 µM) |
| NCCNc1ccc2c3c(nn2CCO)-c2cnccc2C(=O)c13 | > 100 µg/mL |
| NCCn1nc2c3c(c(NCCN4CCOCC4)ccc31)C(=O)c1ccncc1-2 | > 100 µg/mL |
| CNCCNc1ccc2c3c(nn2CCN)-c2cnccc2C(=O)c13 | 10.2 µg/mL (≈ 30.3 µM) |
| COc1cccc2c1C(=O)c1c(O)c3c(c(O)c1C2=O)C[C@@](O)(C(=O)CO)C[C@@H]3O[C@H]1C[C@H](N)[C@H](O)[C@H](C)O1 [DOXORUBICIN] | 53 µg/mL (≈ 97.5 µM) |
| O=C1c2c(O)ccc(O)c2C(=O)c2c(NCCNCCO)ccc(NCCNCCO)c21 [MITOXANTRONE] | 0.67 µg/mL (≈ 1.51 µM) |
| CNCCNc1ccc2c3c(nn2CCNCCO)-c2cnccc2C(=O)c13 [NORTOPIXANTRONE] | > 100 µg/mL |
